For assay [1], the system named is Staphylococcus aureus. As to the kind of experiment: Antimicrobial activity against methicillin-resistant Staphylococcus aureus by agar dilution CLSI method. It counts as functional. In a few lines:
(§1)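 CLSI agar dilution MIC against S. aureus clinical isolates. Calcium was added to the medium for daptomycin testing. Vancomycin plates were read after a full 24-h incubation.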

The subject of assay [2] is Staphylococcus aureus. Description: Antimicrobial activity against methicillin-susceptible Staphylococcus aureus by agar dilution CLSI method. It is filed as functional. In short, it runs like this: as §1

Among the data in ChEMBL document CHEMBL1137665, “Antistaphylococcal activity of CG400549, a new experimental FabI inhibitor, compared with that of other agents” (2007) are MIC50 and MIC90 values, retold here.

≈ marks a conversion by molar mass, not a printed value.

Consider `CC[C@H]1OC(=O)[C@H](C)[C@@H](O[C@H]2C[C@@](C)(OC)[C@@H](O)[C@H](C)O2)[C@H](C)[C@@H](O[C@@H]2O[C@H](C)C[C@H](N(C)C)[C@H]2O)[C@](C)(O)C[C@@H](C)CN(C)[C@H](C)[C@@H](O)[C@]1(C)O` [AZITHROMYCIN], for which the MIC50 in assay [1] is over 64 µg/mL. In assay [2], this molecule showed an MIC50 of 1 µg/mL (≈ 1.34 µM) and an MIC90 of over 64 µg/mL.

Turning to `C[C@H]1COc2c(N3CCN(C)CC3)c(F)cc3c(=O)c(C(=O)O)cn1c23.C[C@H]1COc2c(N3CCN(C)CC3)c(F)cc3c(=O)c(C(=O)O)cn1c23.O` [LEVOFLOXACIN], in assay [1], the MIC50 turned out to be 1 µg/mL and the MIC90 is over 32 µg/mL. In assay [2], this molecule registered an MIC50 of 0.25 µg/mL and an MIC90 of 4 µg/mL.
